Laboratory results: ChEMBL document CHEMBL1821594, “Synthesis and anticancer evaluation of novel 2-cyclopropylimidazo[2,1-b][1,3,4]-thiadiazole derivatives” (2011)

Key:
Assay type in all cases: functional
[1] = tested on: UO-31; experiment: Antitumor activity against human UO31 cells after 48 hrs by SRB assay; settings: UO-31, 48 h
How it was run: (§1)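 NCI-60 protocol. Cells were grown in RPMI 1640 with 5% FBS and 2 mM L-glutamine, plated at 5000–40,000 cells/well, and preincubated 24 h at 37 °C, 5% CO2. Time-zero plates were TCA-fixed. Compounds were in DMSO and incubated 48 h. Fixation used cold TCA (final 16% for suspension SR; final 10% for adherent lines 2-7). Plates were stained with 0.4% SRB in 1% acetic acid, solubilized in 10 mM Tris base, and read at 515 nm. Percent growth was calculated from Tz, C and Ti.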

[2] = tested on: HCC 2998; experiment: Antitumor activity against human HCC2998 cells after 48 hrs by SRB assay; settings: HCC 2998, 48 h
How it was run: (§2)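 Cells grown in RPMI 1640 with 5% FBS and 2 mM L-glutamine and seeded at 5000–40,000 cells/well according to doubling time. They were preincubated 24 h at 37 °C, 5% CO2, then exposed to DMSO-solubilized compound for 48 h. Adherent cells were fixed with cold TCA (10% final), suspension cells with 16% final. Stained with 0.4% SRB; absorbance at 515 nm. Percent growth calculated against time-zero and control plates.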

[3] = tested on: UACC-62; experiment: Antitumor activity against human UACC62 cells after 48 hrs by SRB assay; settings: UACC-62, 48 h; how it was run: as §1
[4] = tested on: U-251; experiment: Antitumor activity against human U251 cells after 48 hrs by SRB assay; settings: U-251, 48 h; how it was run: as §1
[5] = tested on: K562; experiment: Antitumor activity against human K562 cells after 48 hrs by SRB assay; settings: K562, 48 h; how it was run: as §2
[6] = tested on: DU-145; experiment: Antitumor activity against human DU145 cells after 48 hrs by SRB assay; settings: DU-145, 48 h; how it was run: as §2
[7] = tested on: 786-0; experiment: Antitumor activity against human 786-0 cells after 48 hrs by SRB assay; settings: 786-0, 48 h; how it was run: as §2
[8] = tested on: NCI-H522; experiment: Antitumor activity against human NCI-H522 cells after 48 hrs by SRB assay; settings: NCI-H522, 48 h; how it was run: as §2
[9] = tested on: SK-MEL-2; experiment: Antitumor activity against human SK-MEL-2 cells after 48 hrs by SRB assay; settings: SK-MEL-2, 48 h; how it was run: as §2
[10] = tested on: MDA-MB-435; experiment: Antitumor activity against human MDA-MB-435 cells after 48 hrs by SRB assay; settings: MDA-MB-435, 48 h; how it was run: as §2
[11] = tested on: RPMI-8226; experiment: Antitumor activity against human RPMI8226 cells after 48 hrs by SRB assay; settings: RPMI-8226, 48 h; how it was run: as §2
[12] = tested on: A498; experiment: Antitumor activity against human A498 cells after 48 hrs by SRB assay; settings: A498, 48 h; how it was run: as §2
[13] = tested on: SK-OV-3; experiment: Antitumor activity against human SKOV3 cells after 48 hrs by SRB assay; settings: SK-OV-3, 48 h; how it was run: as §2
[14] = tested on: HL-60(TB); experiment: Antitumor activity against human HL-60(TB) cells after 48 hrs by SRB assay; settings: HL-60, 48 h
How it was run: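 NCI-60 protocol: cells in RPMI 1640 with 5% FBS and 2 mM glutamine, preincubated 24 h at 37 °C with 5% CO2. Compounds from DMSO stock, tested at 10^-5 M single dose or five 10-fold doses, for 48 h. Suspension cells fixed in settled form (16% TCA final), then SRB stained and read at 515 nm. % growth is calculated against time-zero and control plates; GI50, TGI and LC50 are derived.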

[15] = tested on: NCI-H322M; experiment: Antitumor activity against human NCI-H322M cells after 48 hrs by SRB assay; how it was run: as §2
[16] = tested on: MDA-MB-468; experiment: Antitumor activity against human MDA-MB-468 cells after 48 hrs by SRB assay; settings: MDA-MB-468, 48 h; how it was run: as §2
[17] = tested on: CCRF-CEM; experiment: Antitumor activity against human CCRF-CEM cells after 48 hrs by SRB assay; how it was run: as §2
[18] = tested on: UACC-257; experiment: Antitumor activity against human UACC257 cells after 48 hrs by SRB assay; settings: UACC-257, 48 h; how it was run: as §1
[19] = tested on: MDA-MB-231; experiment: Antitumor activity against human MDA-MB-231 cells after 48 hrs by SRB assay; settings: MDA-MB-231, 48 h; how it was run: as §2
[20] = tested on: SN12C; experiment: Antitumor activity against human SN12C cells after 48 hrs by SRB assay; how it was run: as §2
[21] = tested on: A549; experiment: Antitumor activity against human A549 cells after 48 hrs by SRB assay; settings: A549, 48 h; how it was run: as §2
[22] = tested on: M14; experiment: Antitumor activity against human M14 cells after 48 hrs by SRB assay; settings: M14, 48 h; how it was run: as §2
[23] = tested on: EKVX; experiment: Antitumor activity against human EKVX cells after 48 hrs by SRB assay; how it was run: as §2
[24] = tested on: SK-MEL-28; experiment: Antitumor activity against human SK-MEL-28 cells after 48 hrs by SRB assay; settings: SK-MEL-28, 48 h; how it was run: as §2
[25] = tested on: CAKI-1; experiment: Antitumor activity against human Caki1 cells after 48 hrs by SRB assay; settings: CAKI-1, 48 h; how it was run: as §2
[26] = tested on: BT-549; experiment: Antitumor activity against human BT549 cells after 48 hrs by SRB assay; settings: BT-549, 48 h; how it was run: as §2
[27] = tested on: SR; experiment: Antitumor activity against human SR cells after 48 hrs by SRB assay; how it was run: as §1
[28] = read-out: LC50 (the source's name)

Clc1ccc(-c2nc3sc(C4CC4)nn3c2Br)cc1
GI50 [1]: 16.4 µM | TGI [1]: > 100 µM | CC50 [1, 28]: > 100 µM | GI50 [2]: 8.19 µM | TGI [2]: > 100 µM | CC50 [2, 28]: > 100 µM | GI50 [3]: 4.36 µM | TGI [3]: > 100 µM | CC50 [3, 28]: > 100 µM | GI50 [4]: 4.29 µM | TGI [4]: > 100 µM | CC50 [4, 28]: > 100 µM | GI50 [5]: 1.79 µM | TGI [5]: > 100 µM | CC50 [5, 28]: > 100 µM | GI50 [6]: 19.2 µM | TGI [6]: > 100 µM | CC50 [6, 28]: > 100 µM | GI50 [7]: 13.6 µM | TGI [7]: > 100 µM | CC50 [7, 28]: > 100 µM | GI50 [8]: 5.31 µM | TGI [8]: 55.4 µM | CC50 [8, 28]: > 100 µM | GI50 [9]: 11 µM | TGI [9]: 59.3 µM | CC50 [9, 28]: > 100 µM | GI50 [10]: 6.08 µM | TGI [10]: > 100 µM | CC50 [10, 28]: > 100 µM | GI50 [11]: 3.22 µM | TGI [11]: > 100 µM | CC50 [11, 28]: > 100 µM | GI50 [12]: 30.8 µM | TGI [12]: > 100 µM | CC50 [12, 28]: > 100 µM | GI50 [13]: 35 µM | TGI [13]: > 100 µM | CC50 [13, 28]: > 100 µM | GI50 [14]: 3.34 µM | TGI [14]: > 100 µM | CC50 [14, 28]: > 100 µM | GI50 [15]: 43.4 µM | TGI [15]: > 100 µM | CC50 [15, 28]: > 100 µM | GI50 [16]: 2.95 µM | TGI [16]: > 100 µM | CC50 [16, 28]: > 100 µM | GI50 [17]: 3.66 µM | TGI [17]: > 100 µM | CC50 [17, 28]: > 100 µM | GI50 [18]: 4.14 µM | TGI [18]: > 100 µM | CC50 [18, 28]: > 100 µM | GI50 [19]: 6.59 µM | TGI [19]: > 100 µM | CC50 [19, 28]: > 100 µM | GI50 [20]: 14.3 µM | TGI [20]: > 100 µM | CC50 [20, 28]: > 100 µM | GI50 [21]: 7.42 µM | TGI [21]: > 100 µM | CC50 [21, 28]: > 100 µM | GI50 [22]: 7.7 µM | TGI [22]: > 100 µM | CC50 [22, 28]: > 100 µM | GI50 [23]: 5.22 µM | TGI [23]: > 100 µM | CC50 [23, 28]: > 100 µM | GI50 [24]: 35.6 µM | TGI [24]: > 100 µM | CC50 [24, 28]: > 100 µM | GI50 [25]: 9.69 µM | TGI [25]: > 100 µM | CC50 [25, 28]: > 100 µM | GI50 [26]: 4.07 µM | TGI [26]: > 100 µM | CC50 [26, 28]: > 100 µM | GI50 [27]: 2.9 µM | TGI [27]: > 100 µM | CC50 [27, 28]: > 100 µM
